Assay results: ChEMBL document CHEMBL1154204, “Design, synthesis and pharmacological screening of novel nitric oxide donors containing 1,5-diarylpyrazolin-3-one as nontoxic NSAIDs” (Eur J Med Chem, 2009)
Converted amounts (≈) assume the structure as drawn.

Key:
[1] = test system: Rattus norvegicus; experiment: Gastrointestinal toxicity in Wistar rat assessed as ulcer incidence at 24 mg/kg, po; format: organism-based; set-up: dose 24 mg/kg, route oral; conditions: in vivo
[2] = test system: Rattus norvegicus; experiment: Gastrointestinal toxicity in Wistar rat assessed as gastric mucosal layer disruption at 24 mg/kg, po by histopathological study; format: organism-based, Gastric mucosa; set-up: dose 24 mg/kg, route oral; conditions: in vivo
[3] = test system: Rattus norvegicus; experiment: Gastrointestinal toxicity in Wistar rat assessed as gastric mucosal layer disruption at 40.71 mg/kg, po by histopathological study; format: organism-based, Gastric mucosa; set-up: dose 40.71 mg/kg, route oral; conditions: in vivo
[4] = test system: Rattus norvegicus; experiment: Gastrointestinal toxicity in Wistar rat assessed as ulcer index at 40.71 mg/kg, po; format: organism-based; set-up: dose 40.71 mg/kg, route oral; conditions: in vivo
[5] = test system: Rattus norvegicus; experiment: Gastrointestinal toxicity in Wistar rat assessed as gastric mucosal layer disruption at 38.27 mg/kg, po by histopathological study; format: organism-based, Gastric mucosa; set-up: dose 38.27 mg/kg, route oral; conditions: in vivo
[6] = test system: Rattus norvegicus; experiment: Gastrointestinal toxicity in Wistar rat assessed as gastric mucosal layer disruption at 34.84 mg/kg, po by histopathological study; format: organism-based, Gastric mucosa; set-up: dose 34.84 mg/kg, route oral; conditions: in vivo
[7] = Induction of nitric oxide release at 0.1 mM in pH 7.4 phosphate buffer in presence of 5 mM L-cysteine by Griess method; conditions: pH 7.4, 100 µM
[8] = test system: Rattus norvegicus; experiment: Antiinflammatory activity in Wistar rat assessed as inhibition of carrageenan-induced paw edema measured after 2 hrs at 6 mg/kg, po equimolar dose of indomethacin administered 1 hr before carrageenan challenge; format: functional
Outline: (§1)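 Wistar rats of either sex, 120–140 g, fasted 24 h, n = 6 per group. Compounds were suspended in 1.0% aqueous sodium CMC and dosed orally, equimolar to indomethacin 6 mg/kg, 1 h before subplantar carrageenan (1.0% w/v, 0.1 mL) into the right hind paw. Paw volume was read by plethysmometer before and after injection. Results are % inhibition versus vehicle control. ANOVA with Dunnett's test.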

[9] = test system: Rattus norvegicus; experiment: Gastrointestinal toxicity in Wistar rat assessed as ulcer incidence at 33.70 mg/kg, po; format: organism-based; set-up: dose 33.7 mg/kg, route oral; conditions: in vivo, 33.7 mg/kg
[10] = test system: Mus musculus; experiment: Analgesic activity in Swiss albino mouse assessed as inhibition of acetic acid-induced writhing at 0.00001911 mol/kg, po administered 1 hr before acetic acid challenge measured after 25 mins; format: functional
Outline: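 Acetic acid writhing in mice. Compounds were suspended in 1.0% aqueous sodium CMC and given orally at equimolar doses equivalent to 6 mg/kg indomethacin (0.00001911 mol/kg). Writhes were counted over 25 min after treatment, n = 6, and reported as % inhibition versus vehicle control. One-way ANOVA with Dunnett's test.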

[11] = test system: Rattus norvegicus; experiment: Gastrointestinal toxicity in Wistar rat assessed as ulcer index at 34.84 mg/kg, po; format: organism-based; set-up: dose 34.84 mg/kg, route oral; conditions: in vivo
[12] = test system: Rattus norvegicus; experiment: Gastrointestinal toxicity in Wistar rat assessed as ulcer incidence at 40.71 mg/kg, po; format: organism-based; set-up: dose 40.71 mg/kg, route oral; conditions: in vivo
[13] = test system: Rattus norvegicus; experiment: Gastrointestinal toxicity in Wistar rat assessed as ulcer index at 38.27 mg/kg, po; format: organism-based; set-up: dose 38.27 mg/kg, route oral; conditions: in vivo
[14] = test system: Rattus norvegicus; experiment: Gastrointestinal toxicity in Wistar rat assessed as ulcer incidence at 34.84 mg/kg, po; format: organism-based; set-up: dose 34.84 mg/kg, route oral; conditions: in vivo
[15] = test system: Rattus norvegicus; experiment: Antiinflammatory activity in Wistar rat assessed as inhibition of carrageenan-induced paw edema measured after 3 hrs at 6 mg/kg, po equimolar dose of indomethacin administered 1 hr before carrageenan challenge; format: functional; outline: as §1
[16] = test system: Rattus norvegicus; experiment: Gastrointestinal toxicity in Wistar rat assessed as ulcer index at 33.70 mg/kg, po; format: organism-based; set-up: dose 33.7 mg/kg, route oral; conditions: in vivo, 33.7 mg/kg
[17] = test system: Rattus norvegicus; experiment: Gastrointestinal toxicity in Wistar rat assessed as gastric mucosal layer disruption at 33.70 mg/kg, po by histopathological study; format: organism-based, Gastric mucosa; set-up: dose 33.7 mg/kg, route oral; conditions: in vivo, 33.7 mg/kg
[18] = test system: Aorta; experiment: Vasorelaxant activity in Wistar rat aorta assessed as inhibition of norepinephrine-induced contractions; format: functional, tissue-based
Outline: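 Endothelium-intact aortic rings were accepted only if relaxation was ≥70% of the NE-induced contraction. Rings were then contracted with NE or 30 mM KCl, and test compounds were added cumulatively once a stable plateau was reached. EC50 values were calculated from cumulative concentration-response curves.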

[19] = test system: Rattus norvegicus; experiment: Gastrointestinal toxicity in Wistar rat assessed as ulcer incidence at 38.27 mg/kg, po; format: organism-based; set-up: dose 38.27 mg/kg, route oral; conditions: in vivo
[20] = test system: Rattus norvegicus; experiment: Antiinflammatory activity in Wistar rat assessed as inhibition of carrageenan-induced paw edema measured after 1 hr at 6 mg/kg, po equimolar dose of indomethacin administered 1 hr before carrageenan challenge; format: functional; outline: as §1
[21] = test system: Rattus norvegicus; experiment: Antiinflammatory activity in Wistar rat assessed as inhibition of carrageenan-induced paw edema measured after 3 hrs at 6 mg/kg, po administered 1 hr before carrageenan challenge; format: functional; outline: as §1
[22] = test system: Rattus norvegicus; experiment: Antiinflammatory activity in Wistar rat assessed as inhibition of carrageenan-induced paw edema measured after 1 hr at 6 mg/kg, po administered 1 hr before carrageenan challenge; format: functional; outline: as §1
[23] = test system: Rattus norvegicus; experiment: Antiinflammatory activity in Wistar rat assessed as inhibition of carrageenan-induced paw edema measured after 2 hrs at 6 mg/kg, po administered 1 hr before carrageenan challenge; format: functional; outline: as §1

Activity [7] | EC50 [18] | Compound | Activity [3] | Activity [4] | Activity [5] | Activity [6] | inhibition in vivo [8] | Activity [9] | inhibition (INH) [10] | Activity [11] | Activity [12] | Activity [13] | Activity [14] | inhibition in vivo [15] | Activity [16] | Activity [17] | Activity [19] | inhibition in vivo [20] | also measured
– | – | O=C(O)Cc1ccccc1Nc1c(Cl)cccc1Cl [DICLOFENAC] | – | – | – | – | – | – | – | – | – | – | – | – | – | – | – | – | Activity [1]: Toxic; Activity [2]: Toxic
0.39% | 49.1 µg/mL (≈ 111 µM) | O=C(CO[N+](=O)[O-])NNC(=O)c1ccc(-n2[nH]c(=O)cc2-c2ccc([N+](=O)[O-])cc2)cc1 | Non-toxic | Non-toxic | Non-toxic | Non-toxic | 27.1% | Non-toxic | 45.09% | Non-toxic | Non-toxic | Non-toxic | Non-toxic | 24% | Non-toxic | Non-toxic | Non-toxic | 23.6% | –
0.51% | 26.7 µg/mL (≈ 67.3 µM) | O=C(CO[N+](=O)[O-])NNC(=O)c1ccc(-n2[nH]c(=O)cc2-c2ccccc2)cc1 | – | – | – | – | 16.1% | – | 53.92% | – | – | – | – | 20.5% | – | – | – | 19.8% | –
0.27% | 70.8 µg/mL (≈ 146 µM) | CCOC(=O)c1c(-c2ccccc2O)n(-c2ccc(C(=O)NNC(=O)CO[N+](=O)[O-])cc2)[nH]c1=O | – | – | – | – | 26.6% | – | 10.78% | – | – | – | – | 21.1% | – | – | – | 27.8% | –
0.49% | 28.2 µg/mL (≈ 54.8 µM) | CCOC(=O)c1c(-c2ccc([N+](=O)[O-])cc2)n(-c2ccc(C(=O)NNC(=O)CO[N+](=O)[O-])cc2)[nH]c1=O | – | – | – | – | 28.1% | – | 45.9% | – | – | – | – | 22.2% | – | – | – | 27.8% | –
0.32% | 66.8 µg/mL (≈ 156 µM) | COc1ccccc1-c1cc(=O)[nH]n1-c1ccc(C(=O)NNC(=O)CO[N+](=O)[O-])cc1 | Non-toxic | Non-toxic | Non-toxic | Non-toxic | 55.7% | Non-toxic | 51.96% | Non-toxic | Non-toxic | Non-toxic | Non-toxic | 57.9% | Non-toxic | Non-toxic | Non-toxic | – | inhibition in vivo at 6 mg/kg ([20]; dose 6 mg/kg): 55.1%
0.37% | 50.2 µg/mL (≈ 99.6 µM) | CCOC(=O)c1c(-c2ccc(Cl)cc2)n(-c2ccc(C(=O)NNC(=O)CO[N+](=O)[O-])cc2)[nH]c1=O | – | – | – | – | 10.4% | – | 6.86% | – | – | – | – | 6.43% | – | – | – | 3.2% | –
– | – | COc1ccc2c(c1)c(CC(=O)O)c(C)n2C(=O)c1ccc(Cl)cc1 [INDOMETHACIN] | – | – | – | – | – | – | 54.9% | – | – | – | – | – | – | – | – | – | inhibition in vivo at 6 mg/kg [21]: 57.9%; inhibition in vivo at 6 mg/kg [22]: 52.7%; inhibition in vivo at 6 mg/kg [23]: 58.3%
0.46% | 35.5 µg/mL (≈ 75.6 µM) | CCOC(=O)c1c(-c2ccccc2)n(-c2ccc(C(=O)NNC(=O)CO[N+](=O)[O-])cc2)[nH]c1=O | Non-toxic | Non-toxic | Non-toxic | Non-toxic | 57.8% | Non-toxic | 56.86% | Non-toxic | Non-toxic | Non-toxic | Non-toxic | 59.6% | Non-toxic | Non-toxic | Non-toxic | 54% | –
0.66% | 21.3 µg/mL (≈ 49.4 µM) | O=C(CO[N+](=O)[O-])NNC(=O)c1ccc(-n2[nH]c(=O)cc2-c2ccc(Cl)cc2)cc1 | – | – | – | – | 11.4% | – | 10.78% | – | – | – | – | 5.84% | – | – | – | 5.88% | –
0.35% | 63.1 µg/mL (≈ 126 µM) | CCOC(=O)c1c(-c2ccccc2OC)n(-c2ccc(C(=O)NNC(=O)CO[N+](=O)[O-])cc2)[nH]c1=O | Non-toxic | Non-toxic | Non-toxic | Non-toxic | 30.7% | Non-toxic | 50.98% | Non-toxic | Non-toxic | Non-toxic | Non-toxic | 25.1% | Non-toxic | Non-toxic | Non-toxic | 31% | –
0.69% | 17.8 µg/mL (≈ 43.1 µM) | O=C(CO[N+](=O)[O-])NNC(=O)c1ccc(-n2[nH]c(=O)cc2-c2ccccc2O)cc1 | – | – | – | – | 19.3% | – | 16.66% | – | – | – | – | 16.4% | – | – | – | 23% | –
